{"source": "paper PMC4766003", "about": "(Biomacromolecules, 2015)", "molecular_target": "Concanavalin A (Con A) (Canavalia ensiformis, UniProt P02866)", "sequence (P02866 30-148 limits assumed)": "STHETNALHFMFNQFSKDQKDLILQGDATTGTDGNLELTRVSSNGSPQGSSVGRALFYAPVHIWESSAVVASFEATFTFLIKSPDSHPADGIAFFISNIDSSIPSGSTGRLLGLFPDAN", "sequence (P02866 164-281 limits assumed)": "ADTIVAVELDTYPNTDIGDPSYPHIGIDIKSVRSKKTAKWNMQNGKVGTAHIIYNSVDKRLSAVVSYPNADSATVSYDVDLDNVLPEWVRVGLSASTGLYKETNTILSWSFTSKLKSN", "test": "isothermal titration calorimetry, one-site model", "type": "binding", "conditions": "100 mM acetate pH 4.6, 1 mM MnCl2, 1 mM CaCl2, 30 mM NaCl, 25 °C; dimeric Con A", "outline": "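Con A dialysed (10 kDa cutoff) into the assay buffer, with concentration from A280 (A1%,1cm = 12.4, monomer basis). Glycopolymer ligands were dialysed and quantified colorimetrically. Titrant in the same buffer was injected into Con A at 25 °C, stirred at 1000 rpm. Con A 0.42–0.06 mM; polymers 0.338–0.017 mM at 2 s intervals; monomers 7.55–8.03 mM at 4 s intervals. One-site fit floated ΔH, Ka and n.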"}
{"substance": "Man-Glc [25b]", "values": [{"measurement": "Ka (M^-1 × 10^3)^c", "result": "8.56 × 10^3"}]}
{"substance": "Man-Man [22b]", "values": [{"measurement": "Ka (M^-1 × 10^3)^c", "result": "17.3 × 10^3"}]}
